Results on 23 compounds are retold here after ChEMBL document CHEMBL1137321, “Identification of small molecule agonists of the orphan nuclear receptors liver receptor homolog-1 and steroidogenic factor-1” (J Med Chem, 2006).

Assay [1] addresses T1, Nuclear receptor subfamily 5 group A member 2 (Homo sapiens, UniProt O00482). In words: Binding affinity to human LRH1 by FRET-based peptide recruitment assay. The gist of the method:
(§1)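 The apo-receptor starts with 1 equiv of bound phospholipid. EC50 determined, n = 3. Relative efficacy is normalized to the reference agonist at ±5%.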

The target of assay [2] is T1, Nuclear receptor subfamily 5 group A member 2. The assay can be described thus: Binding affinity to human LRH1 relative to 3-(E-Oct-4-en-4-yl)-1-phenylamino-2-phenyl-cis-bicyclo[3.3.0]oct-2-ene by FRET-based peptide recruitment assay. The essentials: as §1
For assay [3], the target named is T2, Steroidogenic factor 1 (Homo sapiens, UniProt Q13285). The assay can be described thus: Binding affinity to human SF1 by FRET-based peptide recruitment assay. The gist of the method: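 FRET assay measuring recruitment of a DAX-1 peptide (aa 1-23) to human SF-1. The apo-receptor starts with 1 equiv of bound phospholipid. Relative efficacy is normalized to the reference agonist at ±5%.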

The target of assay [4] is T1, Nuclear receptor subfamily 5 group A member 2. The assay can be described thus: Agonist activity at human LRH1 assessed as induction of SHP mRNA expression in HepG2 cells at 10 uM. Format: functional, cell-based. The essentials:
(§2)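 Human liver cells (HepG2 cells or primary hepatocytes) treated with 10 µM compound; SHP mRNA expression quantified by quantitative PCR.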

Assay [5] has as its target T2, Steroidogenic factor 1. In words: Binding affinity to human SF1 relative to 3-Hexyl-1-phenylamino-2-phenyl-cis-bicyclo[3.3.0]oct-2-ene1 by FRET-based peptide recruitment assay. The gist of the method:
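FRET assay measuring recruitment of a DAX-1 peptide (aa 1-23) to human SF-1. The apo-receptor starts with 1 equiv of bound phospholipid. EC50 determined, n = 3. Relative efficacy is normalized to the reference agonist at ±5%.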

In assay [6] the target is T1, Nuclear receptor subfamily 5 group A member 2. The assay can be described thus: Agonist activity at human LRH1 assessed as induction of SHP mRNA expression in human primary hepatocytes at 10 uM. Format: functional, cell-based. The following applies: Hepatocyte. The essentials:
as §2

For assay [7] the target is unchanged. In words: Agonist activity at human LRH1 expressed in CV1 cells assessed as SHP reporter gene transactivation by luciferase assay. The class given is functional, cell-based, CV-1. On the technique in general: A reporter such as luciferase makes a cellular process visible.

The source made the active and inactive calls. No cut-off for these calls is given here.

T2 sequence (Q13285 whole entry, the tested form may be a part): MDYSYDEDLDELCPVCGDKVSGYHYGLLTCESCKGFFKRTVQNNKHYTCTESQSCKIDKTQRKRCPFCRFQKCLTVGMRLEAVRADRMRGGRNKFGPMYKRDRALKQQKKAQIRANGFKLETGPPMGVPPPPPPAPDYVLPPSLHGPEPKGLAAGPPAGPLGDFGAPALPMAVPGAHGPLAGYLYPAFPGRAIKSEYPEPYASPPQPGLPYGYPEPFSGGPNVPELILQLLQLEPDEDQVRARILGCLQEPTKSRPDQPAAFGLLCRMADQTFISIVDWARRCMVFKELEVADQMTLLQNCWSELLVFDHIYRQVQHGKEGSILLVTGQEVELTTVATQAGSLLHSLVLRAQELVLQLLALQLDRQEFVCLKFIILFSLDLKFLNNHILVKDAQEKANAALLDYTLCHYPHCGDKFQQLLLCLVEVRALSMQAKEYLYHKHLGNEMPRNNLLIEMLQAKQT
T1 sequence (O00482 whole entry): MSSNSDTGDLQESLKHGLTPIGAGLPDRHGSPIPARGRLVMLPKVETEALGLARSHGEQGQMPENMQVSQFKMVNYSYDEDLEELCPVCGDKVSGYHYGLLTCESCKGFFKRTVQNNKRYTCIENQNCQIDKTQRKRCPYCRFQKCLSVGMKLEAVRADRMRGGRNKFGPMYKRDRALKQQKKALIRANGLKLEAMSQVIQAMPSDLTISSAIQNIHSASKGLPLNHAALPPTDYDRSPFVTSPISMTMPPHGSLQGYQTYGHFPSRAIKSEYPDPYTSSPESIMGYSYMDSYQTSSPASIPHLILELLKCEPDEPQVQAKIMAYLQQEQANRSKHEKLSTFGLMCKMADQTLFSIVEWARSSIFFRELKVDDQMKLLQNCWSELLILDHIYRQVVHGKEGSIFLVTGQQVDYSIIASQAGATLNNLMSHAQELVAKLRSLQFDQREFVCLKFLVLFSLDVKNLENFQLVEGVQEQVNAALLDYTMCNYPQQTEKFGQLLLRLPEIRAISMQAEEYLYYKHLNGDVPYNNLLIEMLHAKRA

Take `CCC/C=C(\CCC)C1=C(C)[C@]2(Nc3ccccc3)CCC[C@@H]2C1`: the results for the EC50 (in assay [1]; on Steroidogenic factor 1 [3]) were 90 nM and above 10000 nM, respectively. In assay [2], this compound returned an Efficacy of 15%.

As to `CCC/C=C(\CCC)C1=C(c2ccccc2)[C@]2(Nc3ccccc3)CCC[C@@H]2C1` (relative stereo), the result in assay [4] and in assay [6] was Active. Also, the Efficacy on Steroidogenic factor 1 [5] is 50%. For the same compound, the values for the EC50 in assay [1] and in assay [7] were 430 nM and 1000 nM, respectively.

As to `CCCCCCC1=C(c2ccccc2)[C@]2(Nc3ccccc3)CCC[C@@H]2C1` (relative stereo), the response in assay [1] was half-maximal at 34 nM (EC50). Moreover, in assay [2], the Efficacy is 45%.

`CCCCCCC1=C(c2ccccc2)[C@]2(Nc3ccc(OC(F)(F)F)cc3)CCC[C@@H]2C1` (relative stereo): the EC50 (in assay [1]; at Steroidogenic factor 1 [3]) was above 10000 nM each time.

In the case of `CCC/C=C(\CCC)C1=C(c2ccc(Br)cc2)[C@]2(Nc3ccccc3)CCC[C@@H]2C1` (relative stereo), the Efficacy on Steroidogenic factor 1 [5] turned out to be 35%; in assay [2], 70%. For the same compound, the EC50 – broadly, the concentration that produces a half-maximal response – in assay [1] is 160 nM; at Steroidogenic factor 1 [3], 170 nM.

As for `CCC/C=C(\CCC)C1=C(c2cccc(OC)c2)[C@]2(Nc3ccccc3)CCC[C@@H]2C1` (relative stereo), the Efficacy was 45% at Steroidogenic factor 1 [5] and 115% in assay [2]. For the same compound, the EC50 came to 100 nM in assay [1] and 140 nM on Steroidogenic factor 1 [3].

As for `CCCCCCCCC(C)C1=C(c2ccccc2)[C@]2(Nc3ccccc3)CCC[C@@H]2C1` (relative stereo), the results for the Efficacy (at Steroidogenic factor 1 [5]; in assay [2]) were 95% and 25%, respectively. The values for the EC50 (in assay [1]; at Steroidogenic factor 1 [3]) were 320 nM and 130 nM, respectively.

Regarding `CCCCC(C)C1=C(c2ccccc2)[C@]2(Nc3ccccc3)CCC[C@@H]2C1` (relative stereo), the Efficacy at Steroidogenic factor 1 [5] amounted to 90%; in assay [2] it was 45%. The EC50 was determined as 70 nM in assay [1] and 130 nM on Steroidogenic factor 1 [3].

As to `CCC/C=C(\CCC)C1=C(CCCC)[C@]2(Nc3ccccc3)CCC[C@@H]2C1` (relative stereo), the Efficacy was 95% at Steroidogenic factor 1 [5] and 50% in assay [2]. The half-maximal effective concentration (EC50) came out at 22 nM in assay [1] and 30 nM on Steroidogenic factor 1 [3].

For the compound `CCCCCCC1=C(c2ccccc2)[C@]2(Nc3ccc(C(C)(C)C)cc3)CCC[C@@H]2C1` (relative stereo), the EC50 (in assay [1]; on Steroidogenic factor 1 [3]) was above 10000 nM throughout.

For the compound `CC1=C(c2ccccc2)[C@]2(Nc3ccccc3)CCC[C@@H]2C1` (relative stereo), the EC50 in assay [1] was 2100 nM; on Steroidogenic factor 1 [3] it was above 10000 nM. For the same compound, in assay [2], the Efficacy was found to be 20%.

Compound `CCCCC/C=C(\CCCCC)C1=C(c2ccccc2)[C@]2(Nc3ccccc3)CCC[C@@H]2C1` (relative stereo) yielded an Efficacy on Steroidogenic factor 1 [5] of 30%. Besides, the values for the EC50 (in assay [1]; on Steroidogenic factor 1 [3]) were above 10000 nM and 14 nM, respectively.

Turning to `CCCCCCC1=C(c2ccccc2)[C@]2(Nc3ccc(Cl)cc3)CCC[C@@H]2C1` (relative stereo), the results for the Efficacy (at Steroidogenic factor 1 [5]; in assay [2]) were 25% and 15%, respectively. Besides, the EC50 in assay [1] is 1000 nM; on Steroidogenic factor 1 [3], 700 nM.

Regarding `CCCCCCC1=C(c2ccccc2)[C@]2(Nc3cccc(F)c3)CCC[C@@H]2C1` (relative stereo), the figures for the Efficacy (at Steroidogenic factor 1 [5]; in assay [2]) were 70% and 45%, respectively. The EC50 in assay [1] was determined as 330 nM; on Steroidogenic factor 1 [3], 560 nM.

On to `CCCCCCCCCCCCC1=C(c2ccccc2)[C@]2(Nc3ccccc3)CCC[C@@H]2C1` (relative stereo), for which the EC50 (in assay [1]; on Steroidogenic factor 1 [3]) was above 10000 nM each time.

On to `CCCCCCC1=C(c2ccccc2)[C@]2(Nc3cccc(C)c3C)CCC[C@@H]2C1` (relative stereo), for which the Efficacy on Steroidogenic factor 1 [5] stood at 20%; in assay [2] it was 30%. Moreover, the EC50 in assay [1] is 30 nM; on Steroidogenic factor 1 [3] it was 11 nM.

On to `CCCCCCC1=C(c2ccccc2)[C@]2(Nc3cccc4ccccc34)CCC[C@@H]2C1` (relative stereo), for which the EC50 was 1200 nM in assay [1] and above 10000 nM at Steroidogenic factor 1 [3]. For the same compound, the Efficacy in assay [2] came out at 45%.

As to `CCC/C=C(\CCC)C1=C(c2ccc3ccccc3c2)[C@]2(Nc3ccccc3)CCC[C@@H]2C1` (relative stereo), the Efficacy was found to be 30% on Steroidogenic factor 1 [5] and 55% in assay [2]. The EC50 amounted to 60 nM in assay [1] and 130 nM at Steroidogenic factor 1 [3].

Consider `CC/C=C(\CC)C1=C(c2ccccc2)[C@]2(Nc3ccccc3)CCC[C@@H]2C1` (relative stereo), for which the results for the Efficacy (on Steroidogenic factor 1 [5]; in assay [2]) were 80% and 50%, respectively. Also, the figures for the EC50 (in assay [1]; on Steroidogenic factor 1 [3]) were 1400 nM and 800 nM, respectively.

As for `c1ccc(N[C@@]23CCC[C@@H]2CC(c2ccccc2)=C3c2ccccc2)cc1` (relative stereo), the values for the Efficacy (at Steroidogenic factor 1 [5]; in assay [2]) were 55% and 35%, respectively. In addition, the EC50 in assay [1] was found to be 150 nM; on Steroidogenic factor 1 [3], 120 nM.

As for `CCCCCCC1=C(c2ccccc2)[C@]2(Nc3ccc(I)cc3)CCC[C@@H]2C1` (relative stereo), the EC50 (in assay [1]; on Steroidogenic factor 1 [3]) was above 10000 nM each time.

`CCC/C=C(\CCC)C1=C(C2CCCCC2)[C@]2(Nc3ccccc3)CCC[C@@H]2C1` (relative stereo): the figures for the Efficacy (on Steroidogenic factor 1 [5]; in assay [2]) were 90% and 50%, respectively. Besides, the EC50 in assay [1] is 12 nM; at Steroidogenic factor 1 [3] it was 10 nM.

In the case of `c1ccc(N[C@@]23CCC[C@@H]2CC(C2CCCCC2)=C3c2ccccc2)cc1` (relative stereo), the Efficacy on Steroidogenic factor 1 [5] was 65%; in assay [2] it was 25%. Besides, the EC50 stood at 230 nM in assay [1] and 180 nM on Steroidogenic factor 1 [3].
